# CHRM4 PAM: positive allosteric modulators of human muscarinic M4 receptor; actives 0.4% (n = 360,000); AID 624126; activation, % at 3 µM; CHO-K1 hM4/Gqi5, Fluo-8 calcium fluorescence, ACh EC20; 0% = ACh EC20, 100% = maximal ACh;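 active means activation above its plate's cutoff, the mean activation of sample wells plus 3 SD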
# Target sequence (P08173 whole entry, looked up): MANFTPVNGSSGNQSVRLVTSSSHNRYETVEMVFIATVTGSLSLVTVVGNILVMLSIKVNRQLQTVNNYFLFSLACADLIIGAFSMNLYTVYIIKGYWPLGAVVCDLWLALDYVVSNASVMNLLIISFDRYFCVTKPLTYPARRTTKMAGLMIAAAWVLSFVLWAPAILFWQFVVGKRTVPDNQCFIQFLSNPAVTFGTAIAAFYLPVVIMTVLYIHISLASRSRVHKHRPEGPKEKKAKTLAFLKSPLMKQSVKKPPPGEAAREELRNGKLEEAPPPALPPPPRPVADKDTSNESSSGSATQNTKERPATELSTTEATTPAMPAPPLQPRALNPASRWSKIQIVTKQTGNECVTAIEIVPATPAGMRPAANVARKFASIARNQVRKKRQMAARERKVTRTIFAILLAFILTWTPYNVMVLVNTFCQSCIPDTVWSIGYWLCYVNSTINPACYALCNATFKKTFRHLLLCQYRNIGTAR
# CHRM5 antagonist: antagonists of human muscarinic M5 receptor (CHRM5); P08912; actives 0.59% (n = 360,000); inhibition, % at 3 µM; CHO-hM5 cells, Fluo-8 calcium fluorescence, ACh EC80;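 active means inhibition above a per-plate cutoff, the mean of that plate's test compounds plus 3 SD, cut at about 27% in these data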;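 further: 0% = acetylcholine EC80 with DMSO and 100% = DMSO without agonist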
# CHRM5 PAM: CHRM5 positive allosteric modulation | P08912 | CHO-K1 hM5, Fluo-8 calcium, ACh EC20 PAM; 0% = ACh EC20, 100% = ACh EC100 | activation, % at 3 µM | actives 0.3% (n = 360,000);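 active means activation above the run cutoff, the mean activation of all test compounds plus 3 SD, cut at about 18% in these data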
#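 System: CHO-K1 hM5 cells. Reagent: acetylcholine, EC20 level. Compound dosing: single dose, 3 µM nominal final test concentration. Timing: Post-acetylcholine fluorescence recording 140 s. Detection: Fluo-8 calcium fluorescence. Read-out: % activation, ACh-normalized. Benchmarks: ACh EC20 and EC100 wells. Repeats: singlicate, one well per test compound.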
# M4 antag: antagonists of human muscarinic M4 receptor (CHRM4) | P08173 | CHO-hM4 cells, ACh EC80, Fluo-8 calcium fluorescence | inhibition, % at 3 µM | actives 0.73% (n = 360,000) | AID 624125;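 active means inhibition above its plate's cutoff, the mean inhibition of sample wells plus 3 SD, cut at about 27% in these data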;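 further: 0% = acetylcholine EC80 with DMSO and 100% = DMSO without agonist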
# M5 ag: agonists of human muscarinic M5 receptor (CHRM5); P08912; CHO-K1 hM5 cells, Fluo-8 calcium fluorescence; 0% DMSO wells, 100% maximal acetylcholine response; activation, % at 3 µM; actives 0.19% (n = 360,000); AID 624037;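 active means activation above the run's mean over test compounds plus 3 SD, cut at about 23% in these data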;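 further: signal is peak over basal fluorescence ratio across the kinetic read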
# M4 ag: agonists of human muscarinic M4 receptor (CHRM4). CHO-K1 hM4/Gqi5, Fluo-8 calcium fluorescence; vehicle 0%, full acetylcholine response 100%. activation, % at 3 µM. actives 0.14% (n = 360,000). AID 624127;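 active means activation above the run mean over all test wells plus 3 SD, cut at about 32% in these data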;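 further: peak over basal fluorescence ratio per well then scaled between controls; 0% = DMSO wells and 100% = acetylcholine at EC100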
# * marks the source's active call; other numbers are inactive results. Only some compounds are listed: those with a hit (about 1.8% of all), similar ones and a draw of the others.
SMILES,CHRM4 PAM,CHRM5 antagonist,CHRM5 PAM,M4 antag,M5 ag,M4 ag
CCOC(=O)c1ccc(N=c2sc(C(=O)OC)cc(=O)n2Cc2ccco2)cc1,-5,2,-6,-5,-1,2
Cc1cc(C)c(C#N)c(Sc2nc(C)c([N+](=O)[O-])c(C)c2C#N)n1,42*,8,-4,34*,-7,2
Cc1ccc(C(=O)NC(=S)NNC(=O)c2ccccc2)cc1,-19,13,-23,-2,40*,87*
Cc1c(CCOC(=O)C23CC4CC(CC(C)(C4)C2)C3)sc[n+]1Cc1ccccc1,-21,98*,-23,69*,-6,0
CCc1ccc(NC(=O)CSc2nc(=O)n(CCCN(C)C)c3c2CCC3)cc1,8,31*,-19,-9,-6,0
CCOc1ccc(S(=O)(=O)c2c[nH]c3ccccc3c2=O)cc1,-4,11,-4,-2,-1,-1
CC1CCCCN1CC(=O)NC(c1ccccc1)c1ccccc1 (centres undefined),-19,9,-10,8,-10,-1
CCOC(=O)N1CCC(N2C(=O)c3ccc(C(=O)NCc4ccc(F)cc4)cc3C2=O)CC1,3,0,-2,-3,2,1
CN1CCC(OC(=O)c2ccccc2Cl)CC1,-11,34*,-21,2,-11,1
Cc1cc(N2CC(C)OC(C)C2)n2cc(-c3ccccc3)nc2n1 (centres undefined),0,-2,4,3,0,2
C/C(=N\NC(=S)NC(C)C)c1ccc(Cl)s1,-34,8,-18,27*,-6,-2
O=C(O)CCC(=O)Nc1sc2c(c1C(=O)Nc1cccc3ccccc13)CCCCC2,0,1,1,1,0,1
CCN(CC)c1ccc(C=C2SC(=S)NC2=O)cc1,-12,35*,-37,10,72*,21
NC(Cc1ccc(Cl)cc1)c1csc(NC(=O)Nc2ccccc2)n1 (centres undefined),-2,7,1,27*,4,28
COc1ccc(-n2c(C)c(C(C)=O)c(C(C)=O)c2C)cc1OC,17*,-5,-3,-20,-2,1
Cc1ccc(CN2CCC[C@]3(N[C@H](c4ccc(C)cc4)[C@@H]4C(=O)N(C)C(=O)[C@@H]43)C2=O)cc1,0,2,-2,8,0,0
Cc1cc(OCC(=O)Nc2ccc(CN3CCCCC3)cc2)ccc1Cl,-21,19,-15,18,2,36*
COc1cc(C(=O)NNC(=O)COc2ccc(Br)cc2)ccc1OCC(=O)N1CCOCC1,9,10,6,3,5,1
O=[N+]([O-])c1ccccc1/C=N/NC1=NCCN1,11,-9,19*,-10,0,1
COc1ccc(Nc2ccnc(Nc3ccc(OC)cc3)n2)cc1,-7,9,-13,10,8,12
Cc1cccc(N2CCN(C(=O)CCC(=O)N3CC(C)Oc4ccc(C)cc43)CC2C)c1 (centres undefined),-19,3,-8,101*,2,12
Cc1sc2nc(CN3CCCC3)nc(N3CCC(C(N)=O)CC3)c2c1C,31*,8,7,22,-6,4
CCC(=O)N1CCC1(C)C(=O)Nc1nccs1 (centres undefined),-4,-7,-1,-8,0,0
N#CC(=C1C=CC(=NO)C(Cl)=C1)c1ccccc1,-9,-1,5,22,-2,0
CC1(C)Cc2c(ccc3ccccc23)C2=C(C(=O)N3CCCC3)C(=O)C(=O)N21,18*,17,-2,-4,7,-2
SMILES,CHRM4 PAM,CHRM5 antagonist,CHRM5 PAM,M4 antag,M5 ag,M4 ag
C=CC[n+]1ccc(/C=C2\C=Cc3cc(C)ccc3N2CC)c2ccccc21,-12,35*,-18,15,1,4
COc1cc(/C=C2\SC(=S)N(CCC(=O)Nc3cccc(O)c3)C2=O)cc(OC)c1OC,-11,27*,-18,13,-1,18
COc1ccc(C(=O)NNC(=S)NC(=O)c2ccc(OC)cc2)cc1,-13,12,-13,9,20,54*
CC(=O)Nc1ccc(C(=O)OCCc2ccccc2)cc1,3,0,1,-24,0,7
Cc1ccc(/C=C/C(=O)Nc2ccc(S(=O)(=O)Nc3ncccn3)cc2)cc1,6,-14,26*,-6,6,2
CCN(CC)C(=O)C1c2ccccc2Oc2ccccc21,-15,14,-12,20,53*,33*
CCn1c(Cc2ccccc2)n[nH]c1=S,-3,-5,7,1,-10,1
OC(C#CCN1CCCC1)(c1ccccc1)c1cccc(F)c1 (centres undefined),-16,98*,-19,94*,-8,2
CCOC(=O)C1(C)CCN1C(=O)c1ccccc1C(F)(F)F (centres undefined),12,12,-2,-11,2,1
CCN(CC)CCNC(=O)c1ccc(NC(=O)c2cc(S(=O)(=O)N3CCCCC3)ccc2C)cc1,-16,36*,-38,69*,-10,1
COC(=O)c1ccc(N)cc1O,14,-5,22*,2,-4,1
CCc1cccc(NS(=O)(=O)c2c(C)nc3sc(CC)nn3c2=O)c1,-18,30*,-23,29*,-2,7
O=C(Nc1ccccc1)c1ccccc1OCC(O)CN1C(=O)c2ccccc2S1(=O)=O (centres undefined),-20,22,-20,32*,4,19
CC(C)CNS(=O)(=O)c1ccc(CCC(=O)NC2CCCCC2)cc1,1,-14,20*,-8,7,2

# Assay outcomes (PubChem)
